MC4R antag cAMP: antagonists of human melanocortin 4 receptor (MC4R); MC4R-expressing cells, MTII-stimulated cAMP, LANCE TR-FRET; P32245; AID 540295; hit rate 0.48% among 360,000; inhibition, % at 6.5 µM;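 active = inhibition above its plate's cutoff, the mean of tested wells on that plate plus 3 SD, cut at about 29% in these data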;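 also: 0% = Melanotan II alone and 100% = Melanotan II plus saturating MCL0020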
Target sequence (P32245 whole entry, looked up): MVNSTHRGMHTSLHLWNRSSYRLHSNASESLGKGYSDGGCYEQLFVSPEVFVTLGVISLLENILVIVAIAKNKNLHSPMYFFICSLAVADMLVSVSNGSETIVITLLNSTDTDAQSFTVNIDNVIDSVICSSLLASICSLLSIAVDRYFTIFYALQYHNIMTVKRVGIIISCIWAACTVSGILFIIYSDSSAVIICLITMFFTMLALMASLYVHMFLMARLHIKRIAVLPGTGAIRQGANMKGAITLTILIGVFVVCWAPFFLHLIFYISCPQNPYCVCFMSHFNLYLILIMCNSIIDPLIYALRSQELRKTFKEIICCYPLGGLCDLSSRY
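Assay system: human MC4R-expressing U2OS cells; reagent: Melanotan II stimulation of cells; dosing: 6.5 µM single dose; timing: compound 30 min, challenge 1 h, detection 1 h; signal: TR-FRET cAMP assay; replicates: one well per compound, no replicates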
Lipid droplet: hepatic lipid droplet formation modulation; AML12 mouse hepatocytes, oleate lipid droplets, BODIPY imaging; inhibition, % at 6.5 µM; hit rate 0.4% among 240,000; AID 1656;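 active = lipid droplet intensity inhibited by at least 50%, with more than 500 cells counted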
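Material – mouse AML12 hepatocyte cell line, fixed after treatment · Compound dosing – one dose, 6.5 µM compound · Times – compound with oleate, overnight · Measured by – Image-based BODIPY and DAPI two-channel analysis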
m5-HT2A agonist: activates the mouse 5-HT2A serotonin receptor; hit rate 0.66% among 360,000; P35363; AID 624169; CHO-K1 mHTR2A beta-arrestin complementation, luminescence; percent of 30 µM serotonin response; activation, % at 7.6 µM;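 active = activation above a run cutoff, the mean activation of all tested compounds plus 3 SD, cut at about 14% in these data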;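 also: 0% = plate median of compound wells and 100% = 30 µM serotonin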
NTR1 agonist: agonists of human neurotensin receptor NTR1; P30989; NTR1-U2OS beta-arrestin-GFP spot imaging, agonist mode; activation, % at 20 µM; hit rate 0.17% among 330,000;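 active = activation at or above 40% of the spot to cytoplasm intensity ratio, with at least 20 cells analyzed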;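 also: 0% = DMSO without peptide and 100% = 100 nM NTR1 peptide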
Target sequence (P30989 whole entry, looked up): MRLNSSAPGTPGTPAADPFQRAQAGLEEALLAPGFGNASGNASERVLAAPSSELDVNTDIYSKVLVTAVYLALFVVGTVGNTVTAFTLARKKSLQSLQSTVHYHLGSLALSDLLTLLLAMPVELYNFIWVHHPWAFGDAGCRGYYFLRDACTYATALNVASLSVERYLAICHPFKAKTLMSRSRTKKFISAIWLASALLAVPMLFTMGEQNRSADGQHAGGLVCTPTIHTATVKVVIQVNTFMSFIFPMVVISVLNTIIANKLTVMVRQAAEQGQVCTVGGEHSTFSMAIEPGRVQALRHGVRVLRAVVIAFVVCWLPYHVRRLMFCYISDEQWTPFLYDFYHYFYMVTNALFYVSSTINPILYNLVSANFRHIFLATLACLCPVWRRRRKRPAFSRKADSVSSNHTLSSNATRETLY
PREPL inh: inhibitors of human prolyl oligopeptidase-like enzyme PREPL | recombinant PREPL, fluorescence polarization activity-based probe | inhibition, % at 5.96 µM | hit rate 0.68% among 320,000; in the data active = inhibition above about 43%;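 also: 0% = enzyme with DMSO and 100% = wells lacking enzyme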
MC4R barr agon: human MC4R agonism via beta-arrestin. U2OS MC4R beta-arrestin complementation, luminescence; percent of melanotan II response, DMSO zero. activation, % at 8.9 µM. hit rate 0.98% among 360,000. P32245;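 active = activation above a per-plate cutoff, the mean activation of sample wells on that plate plus 3 SD, cut at about 8% in these data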
U2OS cAMP counter: U2OS forskolin cAMP inhibition counter-screen; shares compounds with MC4R antag cAMP; hit rate 26% among 1,600; parental U2OS, LANCE TR-FRET; inhibition, % at 6.5 µM; AID 602193;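 active = mean inhibition over triplicates above the low-control well mean plus 3 SD, set per campaign, cut at about 13% in these data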;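 also: signal is single emission at 671 nm which falls as cellular cAMP rises; 0% = forskolin-stimulated wells and 100% = buffer without forskolin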
MC4R cAMP antag: human MC4R cAMP antagonism confirmation. shares compounds with MC4R antag cAMP. MC4R-expressing cells, MTII-stimulated cAMP, TR-FRET. inhibition, % at 6.5 µM. hit rate 27% among 1,600. AID 602195; in the data active = inhibition above about 29%;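 also: 0% = agonist stimulated wells alone and 100% = agonist stimulated wells plus saturating reference antagonist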
Starred values were filed as active, the others as inactive; . = not tested or not shown. Compounds with a hit are over-represented: about 2.7% of the library has one in this group of screens.

SMILES | MC4R antag cAMP | Lipid droplet | m5-HT2A agonist | NTR1 agonist | PREPL inh | MC4R barr agon | U2OS cAMP counter | MC4R cAMP antag
COc1ccc(OC)c(CNS(=O)(=O)c2c(C)nc3scc(C)n3c2=O)c1 | -1.4 | -12.2 | 7.7 | -1.2 | 11.2 | -2.8 | . | .
Cc1ccc([C@@H]2[C@@H]3C(=O)N(c4ccccc4)C(=O)[C@@H]3[C@]3(C)C(=O)N(CC4CC4)CC(=O)N23)o1 | 2.0 | -0.3 | 8.5 | -0.4 | 12.1 | -0.9 | . | .
COc1ccc(S(=O)(=O)NNC(=O)C(=O)NNc2ccccn2)cc1 | 31.4* | -13.6 | -1.0 | 0.0 | -2.9 | 0.7 | 1.8 | -17.7
COc1ccc(OC)c(C2C(C(=O)Nc3ccccc3OC)=C(C)Nc3nc(CCCO)nn32)c1 (configuration not stated) | 3.3 | . | 4.8 | 1.1 | 12.5 | -0.4 | . | .
COc1ccc(C(=O)OCCN=C2NS(=O)(=O)c3ccccc32)cc1OC | 30.2* | . | 1.0 | 0.4 | 15.1 | 1.8 | -0.9 | -10.1
CC(=O)Nc1nnc(S(=O)(=O)N2CCN(c3ccc([N+](=O)[O-])cc3Cl)CC2)s1 | 9.8 | -2.8 | 1.0 | 0.6 | -60.2 | 0.1 | . | .
O=C(COC(=O)CNS(=O)(=O)c1c(F)cccc1F)NC(=O)NC1CCCCC1 | 11.3 | . | -1.0 | -0.6 | -0.1 | -2.3 | . | .
CN(C(=O)COC(=O)c1cnc(Cl)c(Cl)c1)C1CCCCC1 | 39.5* | . | 4.1 | 3.3 | 19.3 | -3.8 | 21.6* | 39.3*
CCCCCCNc1nc(-c2ccc(OC)cc2)c(CCC(=O)O)s1 | 29.5* | -40.4 | 2.1 | -1.8 | 3.9 | 1.4 | -2.9 | -1.3
CN(c1ccccc1)S(=O)(=O)c1ccc(NC(=O)c2ccccc2)cc1 | -0.4 | -8.2 | -1.4 | 2.4 | 9.5 | -2.4 | . | .
CC(c1ccccc1)n1c(SCC(=O)N2CC(=O)Nc3ccccc32)nc2ccccc2c1=O (configuration not stated) | 32.7* | -24.3 | -5.5 | 4.8 | 6.9 | -0.8 | 0.0 | 17.6
Cc1[nH]nc(S(=O)CC(=O)O)c1[N+](=O)[O-] (configuration not stated) | 31.4* | 16.4 | -0.1 | 0.6 | -5.4 | 1.6 | -1.3 | -11.2
CCOc1ccccc1NC(=O)c1cc(C(=O)c2cc(OC)ccc2O)coc1=N | 32.7* | 22.0 | 3.0 | -0.8 | 4.3 | -2.5 | 3.7 | 5.0
O=C(CCCCCn1c(=S)[nH]c2ccc(N3CCOCC3)cc2c1=O)NCc1ccccc1Cl | 6.9 | 17.1 | -3.4 | 9.0 | 16.8 | 4.9 | . | .
O=C(COC(=O)CCNS(=O)(=O)c1ccccc1)NC(=O)Cc1ccccc1 | 14.2 | . | -0.1 | 0.2 | 12.7 | -1.8 | . | .
CC1CCCC(C)N1C(=O)COC(=O)CNC(=O)c1ccc(Cl)cc1Cl (configuration not stated) | 29.1* | . | -3.9 | 2.1 | 7.0 | -0.6 | 18.4* | 19.3
O=C(O)c1cnn(-c2nc(-c3ccc(Br)cc3)cs2)c1C(F)(F)F | 32.2* | . | 5.6 | -0.4 | 1.8 | -0.3 | 0.0 | 2.0
O=C(COC(=O)c1cc(=O)c2ccccc2o1)NCc1ccc(Cl)cc1 | -0.1 | . | 4.0 | . | . | 0.1 | . | .
Cn1c(=O)c2c(nc(NN=C3CCCC3)n2C)n(C)c1=O | -7.7 | 20.4 | -2.5 | 0.0 | 3.6 | -2.0 | . | .
CC[C@]12c3[nH]c4cc(-c5ccco5)ccc4c3CCN1C(=O)[C@@H](CC(=O)NCCCn1ccnc1)C[C@@H]2C(=O)N1CCN(C(=O)C2CC2)CC1 | -1.1 | . | 6.6 | -1.9 | . | -0.5 | . | .
CCS(=O)(=O)c1ncc(Cl)c(C(=O)Nc2ccc(S(=O)(=O)N3CCC(C)CC3)cc2)n1 | 56.0* | -2.1 | -8.1 | 27.6 | -15.2 | -3.0 | 9.2 | 38.5*
CN(c1ccc(OCC(=O)OCC(=O)Nc2ccc(Br)cc2)cc1)S(=O)(=O)c1cccs1 | 29.4* | 2.5 | 1.4 | 1.3 | -4.1 | -0.8 | 9.8 | 30.6*
COc1ccc(N(C)S(=O)(=O)c2cccc(C(=O)OCC(=O)NCc3ccccc3OC)c2)cc1 | 30.1* | -0.2 | -0.2 | 3.7 | 8.0 | -1.1 | 3.1 | 5.2
COc1ccc(-c2cc(-c3ccccc3)c(C#N)c(S(C)(=O)=O)n2)cc1 | 30.0* | 16.2 | -3.2 | 11.0 | 1.1 | -0.5 | 16.7* | 48.4*
COc1nc(NC(C)C)nc(N(C#N)CN2C(=O)c3ccccc3S2(=O)=O)n1 | 17.4 | 36.5 | -2.9 | 2.0 | 6.0 | -0.3 | . | .
SMILES | MC4R antag cAMP | Lipid droplet | m5-HT2A agonist | NTR1 agonist | PREPL inh | MC4R barr agon | U2OS cAMP counter | MC4R cAMP antag
O=C(COC(=O)c1ccncc1)NCCCc1ccccc1 | 29.6* | -0.2 | -2.5 | -0.3 | -1.7 | 1.8 | 2.1 | 7.3
O=C(CNC(=O)c1ccc(Cl)cc1Cl)OCC(=O)N1CCCC1=O | 35.2* | . | -11.4 | 1.2 | 11.3 | -2.3 | 18.9* | 29.8*
COc1ccccc1-n1cc([C@@H]2C[C@H]3CN(c4ccccc4)C(=O)[C@]34CCCN24)cn1 | 35.4* | 40.4 | -4.4 | 0.0 | -27.3 | -1.7 | 0.0 | -7.7
CC(=O)Oc1ccc2nc(-c3cccs3)oc(=O)c2c1 | 22.5 | . | -1.5 | 0.4 | -1.0 | 1.3 | . | .
N#Cc1c(N2CCSCC2)nsc1-c1ccccc1Cl | 29.2* | -1.1 | -3.3 | . | . | -2.4 | 24.2* | 47.4*
CCCOc1ccccc1C(=O)N(Cc1ccco1)C1CCS(=O)(=O)C1 (configuration not stated) | 23.9 | . | 0.4 | -0.9 | -3.0 | 0.1 | . | .
CC(C)Nc1nc(Cl)nc(N(C#N)CN2C(=O)c3ccccc3S2(=O)=O)n1 | 45.9* | 8.5 | -9.1 | 8.7 | 2.2 | -2.5 | 14.4* | 36.9*
CCn1nnnc1NCc1ccc(OCc2c(F)cccc2Cl)c(OC)c1 | 32.1* | -9.1 | -0.5 | 0.8 | 14.3 | -0.3 | -3.4 | 6.6
COCC(C)n1c(C)cc(C(=O)COC(=O)c2ccc3ncsc3c2)c1C (configuration not stated) | -1.5 | . | 1.2 | 0.9 | 11.1 | -2.3 | . | .
COc1ccccc1OCCn1cc(/C=N/NC(=O)c2ccncc2)c2ccccc21 | 5.8 | -11.8 | -7.7 | 5.0 | 11.4 | 1.6 | . | .
CC(C)(C)Nc1nc(Cl)nc(N(C#N)CN2C(=O)c3ccccc3S2(=O)=O)n1 | 35.5* | -11.2 | -1.5 | 12.9 | 6.4 | -0.9 | 24.9* | 51.0*
CC(C)(C)n1nnnc1C(c1cccnc1)N1CCN(c2cccc(C(F)(F)F)c2)CC1 (configuration not stated) | 20.4 | -6.4 | -6.4 | 1.1 | -1.2 | -1.0 | . | .
O=C1C[C@@H]2c3c(cccc3CN1Cc1ccccc1F)C[C@@H](O)[C@H]2O | 11.5 | . | -3.9 | . | . | -0.8 | . | .
COc1ccccc1N1CCN(C(=O)c2ccc3c(=O)n(Cc4ccc5c(c4)OCO5)c(=O)[nH]c3c2)CC1 | 0.0 | -2.1 | 2.2 | 1.0 | 5.4 | 1.6 | . | .
COc1ccc(N2Cc3ccc(C(=O)N/N=C\c4ccc(O)cc4O)cc3C2)cc1 | . | -14.7 | . | -0.7 | 22.2 | . | . | .
COc1ccc(N(CC(=O)N/N=C(\C)c2ccccc2)S(=O)(=O)c2ccccc2)cc1 | 9.8 | -5.8 | 0.8 | 7.4 | -17.8 | -0.1 | . | .
CCOc1cc(C(=O)NCC(C)(C)CNC(=O)c2cc(OCC)c(OCC)c(OCC)c2)cc(OCC)c1OCC | 30.1* | . | 0.0 | 1.3 | -7.2 | 0.7 | -5.0 | 1.2
